Source: PubChem BioAssay (several laboratories)
SENP7 inh: SENP7 protease inhibition | 330,000 compounds, 1.5% hits | inhibition, % at 5 µM | recombinant SENP7, Z-RLRGG-aminoluciferin luminescence, 40 min;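 active means inhibition above about 50% at the single test dose, limit read from the data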;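 further: plate controls were DMSO with enzyme for no effect and no enzyme buffer wells for full effect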
SENP6 block: inhibitors of human SENP6 protease; Q9GZR1; Recombinant SENP6 catalytic domain, aminoluciferin luminescence; inhibition, % at 10 µM; 330,000 compounds, 1.8% hits; AID 2599;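 active means inhibition above about 50% at the single tested dose, limit read from the data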;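 further: plate controls were DMSO wells with enzyme for no effect and DMSO wells lacking enzyme for full effect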
Target sequence (Q9GZR1 628-1112 limits assumed): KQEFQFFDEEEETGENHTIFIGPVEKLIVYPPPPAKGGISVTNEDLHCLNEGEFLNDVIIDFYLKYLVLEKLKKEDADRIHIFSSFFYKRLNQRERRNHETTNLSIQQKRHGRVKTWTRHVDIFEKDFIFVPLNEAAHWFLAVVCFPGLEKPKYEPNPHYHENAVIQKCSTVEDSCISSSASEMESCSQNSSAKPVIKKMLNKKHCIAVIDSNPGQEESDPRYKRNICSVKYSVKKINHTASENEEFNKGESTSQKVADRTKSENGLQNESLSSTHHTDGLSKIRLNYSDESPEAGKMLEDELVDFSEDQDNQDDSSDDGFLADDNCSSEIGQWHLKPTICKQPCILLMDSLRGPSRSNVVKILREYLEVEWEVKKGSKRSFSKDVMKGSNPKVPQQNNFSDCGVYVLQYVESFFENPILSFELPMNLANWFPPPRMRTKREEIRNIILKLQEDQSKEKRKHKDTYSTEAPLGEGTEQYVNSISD
SENP1 FRET inh: inhibitors of human SENP1 SUMO protease catalytic domain | Q9P0U3 | recombinant SENP1 catalytic domain, CyPet-SUMO1-YPet FRET cleavage | inhibition, % at 10 µM | 360,000 compounds, 0.21% hits;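 active means inhibition at least 30% at 10 µM, raw YFP signal under a set limit, fluorescence ratio 0.5 to 1.5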;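 further: 0% = enzyme with DMSO and 100% = no enzyme wells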
Target sequence (Q9P0U3 419-644 limits assumed): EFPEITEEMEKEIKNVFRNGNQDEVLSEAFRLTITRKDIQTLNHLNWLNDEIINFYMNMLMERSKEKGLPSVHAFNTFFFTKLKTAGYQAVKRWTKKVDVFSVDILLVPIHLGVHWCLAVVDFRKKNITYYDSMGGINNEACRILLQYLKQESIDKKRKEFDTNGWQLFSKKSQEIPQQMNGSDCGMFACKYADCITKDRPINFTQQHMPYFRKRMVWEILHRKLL
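Compound: 10 µM single point, 0.5% DMSO; Test system: hSENP1 catalytic domain, recombinant; Timing: 50 min reaction at room temperature; Technique: FRET, CFP and YFP emission; Control set: no-enzyme wells low, DMSO-plus-enzyme wells high control.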
SENP8 block-1: blocks the human protease SENP8; AID 2540; Q96LD8; inhibition, % at 10 µM; 330,000 compounds, 1.2% hits; purified SENP8, Z-RLRGG-aminoluciferin cleavage, luminescence; in the data active means inhibition above about 50%
SENP8 block-2: SENP8 (human) protease inhibition; Q96LD8; inhibition, % at 20 µM; AID 602440; 360,000 compounds, 0.64% hits; recombinant SENP8, Nedd8 substrate fluorescence; in the data active means inhibition mostly above about 40%, no sharp cut-off; inactive means mostly below about 27%
UCH37 DUB inh: inhibitors of human deubiquitinating enzyme UCH37. inhibition, % (no concentration beside the values). 330,000 compounds, 0.33% hits. purified proteasome/UCH37, Ub-AMC cleavage fluorescence. AID 588478;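 active means mean inhibition over replicate wells above about 20%, limit read from the data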;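 further: 0% = compound-free wells with enzyme and 100% = wells lacking proteasome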
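Signal – fluorescence, ex 355 nm, em 460 nm · System – Proteasome-bound UCH37 · Input – 0.15 nM proteasome as dispensed · Timing – 30 min preincubation with enzyme, 25 min cleavage at room temperature · Read-out basis – percent inhibition of cleavage signal versus uninhibited and no-proteasome wells · Medium – Tris-HCl pH 7.4 with ATP-MgCl2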
UCH37 confirm: confirmation of human UCH37 deubiquitinating enzyme inhibitors | shares compounds with UCH37 DUB inh | Proteasome-bound UCH37, Ub-AMC cleavage fluorescence | inhibition, % at 20 µM | 480 compounds, 27% hits | AID 624100;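 active means average inhibition over replicates above about 50%, so the earlier screening hit is confirmed, limit read from the data; inactive means the rest, counted as false positives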;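 further: based on cleavage rate fitted by regression over a 30 min kinetic read; 0% = proteasome plus Ub-AMC and 100% = Ub-AMC without proteasome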
SENP8 conf: confirmation of human SENP8 protease inhibitors | shares compounds with SENP8 block-2 | purified SENP8, Nedd8-AMC/pro-Nedd8 cleavage fluorescence, 30 min | inhibition, % at 25 µM | 1,400 compounds, 15% hits; in the data active means inhibition mostly above about 39%, no sharp cut-off; inactive means mostly below about 34%
SENP1 inh conf: SENP1 (human) inhibition, single concentration confirmation; shares compounds with SENP1 FRET inh; recombinant SENP1, CyPet-SUMO1-YPet FRET cleavage; inhibition, % at 10 µM; 520 compounds, 34% hits; AID 651678; in the data active means inhibition mostly above about 35%, no sharp cut-off; inactive means mostly below about 32%;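 further: 0% = enzyme with DMSO and 100% = no enzyme control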
SENP1 kinetic: confirmation of human SENP1 SUMO protease inhibitors, kinetic | inhibition, % at 10 µM | AID 651690 | 520 compounds, 26% hits | shares compounds with SENP1 FRET inh | recombinant SENP1, CyPet-SUMO1-YPet FRET kinetic cleavage; in the data active means inhibition mostly above about 32%, no sharp cut-off; inactive means mostly below about 29%;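 further: 0% = DMSO with enzyme and 100% = no enzyme substrate only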
An asterisk follows results filed as active; nt = no result given. Only some compounds are listed: those with a hit (about 2.6% of all), similar ones and a draw of the others.

SMILES	SENP7 inh	SENP6 block	SENP1 FRET inh	SENP8 block-1	SENP8 block-2	UCH37 DUB inh	UCH37 confirm	SENP8 conf	others
CN1CCS/C1=C/C=C1\SC(=S)N(CC(=O)O)C1=O	6.6	13.3	65.5*	-0.1	25.4	37.6*	30.1	nt
CCn1c(SCC(=O)NN=C/C=C\c2ccccc2[N+](=O)[O-])nc2ccccc21	nt	nt	nt	nt	nt	1.8	nt	nt
CCOc1cc(C(c2c(C)[nH][nH]c2=O)c2c(C)[nH][nH]c2=O)ccc1O	9.5	-4.2	3.1	6.1	46.9*	57.8*	39.8	52.7*
CN(C)CCNc1ccc2nnn3c4ccc(O)cc4c(=O)c1c23	nt	nt	-170.1	nt	-77.3	nt	nt	nt
CCN(CC)c1ccc(C=NNC(=O)CNC(=O)c2ccc3c(c2)OCCO3)cc1	nt	nt	nt	nt	nt	-191.3	nt	nt
COc1ccc(OC)c(C2CC(=O)N3CN(c4ccc(C)c(Cl)c4)CSC3=C2C#N)c1 (stereo not drawn)	11.2	3.7	-24.4	7.5	6.4	4.1	nt	nt
O=[N+]([O-])c1ccc(C=NNC(=S)NN=Cc2ccc([N+](=O)[O-])cc2)cc1	nt	nt	5.6	nt	70.1*	9.4	nt	13.2
COc1cc(C(c2c(C)[nH][nH]c2=O)c2c(C)[nH][nH]c2=O)ccc1OS(=O)(=O)c1ccc(C)cc1	1.2	17.5	1.3	-6.7	56.4*	2.8	nt	37.9
C=CCN1C=CC(=C/C=C(/C#N)C(=O)OCC)C=C1	-8.6	-31.0	-19.2	-11.7	61.1*	32.2*	41.1	28.7
CC(CC(=O)N1CCN(C=O)CC1)=NNC(=O)c1cccc([N+](=O)[O-])c1	nt	nt	nt	nt	nt	3.1	nt	nt
Cc1ccc2c(c1)-c1c(ssc1=S)C(C)(C)N2C(=O)c1ccco1	-1.5	-14.7	-0.8	-2.2	37.8	7.4	nt	nt
O=[N+]([O-])c1cc(F)c2cccnc2c1O	10.0	7.0	3.7	-3.0	52.0*	29.1*	48.0	92.5*
COc1cc(NCCCNC(C)C)c2nccc(C)c2c1	nt	nt	-17.5	nt	64.7*	7.8	nt	47.8*
Cc1ccc(Nc2cc(C)c(O)c(C)c2)cc1	7.7	7.8	5.9	1.7	47.5*	1.2	nt	66.5*
COc1cc(OC)cc(-c2nnc(Nc3nc4c(F)cccc4s3)o2)c1	4.9	49.2	-48.3	-2.2	-285.0	-111.9	nt	nt
O=C(CNC(=O)c1ccc([N+](=O)[O-])cc1)NN=Cc1c[nH]c2ccccc12	nt	nt	nt	nt	nt	1.8	nt	nt
Cc1[nH][nH]c(=O)c1C(c1ccc(-c2cccc(C(=O)O)c2)o1)c1c(C)[nH][nH]c1=O	16.4	39.0	0.1	18.7	51.9*	44.3*	70.8*	69.5*
O=C(Cc1ccccc1)NN=Cc1ccc2c(c1)OCO2	nt	nt	nt	nt	nt	2.4	nt	nt
O=C(NCc1ccco1)c1nc2ccccc2s1	-2.3	13.6	1.2	-6.5	23.7	3.6	nt	nt
Cc1cccc(C=NNc2cn[nH]c(=O)c2Cl)c1	nt	nt	nt	nt	nt	9.4	nt	nt
CC(=NNC(=S)NCc1ccccc1)c1cccc(Br)c1	nt	nt	nt	nt	nt	1.8	nt	nt
CC(=O)C1=C(C)OC2(O)c3ccccc3C(=O)C12O (stereo not drawn)	42.9	36.6	1.3	23.1	88.0*	77.4*	70.6*	94.5*
COc1cc(OC)c(OC)cc1/C=C1\Oc2cc(OCC(=O)N3Cc4ccccc4C[C@H]3C(=O)O)ccc2C1=O	-8.7	-6.9	-20.7	-10.6	-69.0	26.5*	18.3	nt
CCC(CO)Oc1cc(NCc2ccncc2)c2ncn(C(C)C)c2c1 (stereo not drawn)	3.5	6.0	-21.2	5.6	41.3*	3.7	nt	28.7
CC(=O)Nc1ccc(N=c2cc([N+](=O)[O-])cc(Cl)n2O)cc1	18.1	1.7	-0.8	15.5	51.3*	7.4	nt	28.1
SMILES	SENP7 inh	SENP6 block	SENP1 FRET inh	SENP8 block-1	SENP8 block-2	UCH37 DUB inh	UCH37 confirm	SENP8 conf	others
CCOC(=O)c1c(=O)n(O)c2ccc(C)cc2[n+]1[O-]	-1.7	-10.1	46.9*	-9.6	9.9	39.4*	13.0	nt	SENP1 inh conf=9.6;SENP1 kinetic=9.5
CC(C)(C)c1ccc2c(c1)OC(C(=O)NN=Cc1ccc([N+](=O)[O-])o1)CO2 (stereo not drawn)	nt	nt	nt	nt	nt	5.2	nt	nt
Cc1[nH][nH]c(=O)c1C(c1ccc(-c2cccc(Cl)c2)o1)c1c(C)[nH][nH]c1=O	10.3	42.6	-2.2	20.1	78.6*	80.5*	84.0*	85.2*
O=C(c1ccco1)[C@@H]1[C@@H]2C(=O)N(c3ccccc3)C(=O)[C@@H]2C2c3ccccc3C=CN21 (stereo partly drawn)	7.1	87.0*	-24.7	63.8*	-1.7	63.6*	5.0	nt
CC(=O)C(=NNc1ccccc1)Oc1ccc(Br)cc1	nt	nt	nt	nt	nt	3.9	nt	nt
COc1cc(C=Nn2c(C3CCCCC3)n[nH]c2=S)cc(Br)c1O	nt	nt	nt	nt	nt	0.8	nt	nt
COC(=O)CCCC1=CC2=C(c3ccccc3)C(=O)C(C)(OC(=O)C3CCCC3)C(=O)C2=CN1C1CCCCC1 (stereo not drawn)	-12.2	1.3	-16.1	-14.0	43.6*	0.9	nt	49.0*
CC1=NN(c2ccc(C(F)(F)F)cn2)C(=O)C1	11.6	14.7	0.2	7.6	75.1*	7.2	nt	58.0*
CC1Cc2ccccc2N1C(=O)COC(=O)c1ccc([N+](=O)[O-])o1 (stereo not drawn)	18.1	25.7	-0.7	3.5	42.5*	26.4*	31.2	79.5*
CCN(CC)c1ccc(/C=N/NC(=O)c2ccco2)cc1	nt	nt	-53.2	nt	-409.1	nt	nt	nt
O=C1C2C3C=CC(C4CC34)C2C(=O)N1N=Cc1ccc(-c2ccc([N+](=O)[O-])cc2)o1 (stereo not drawn)	nt	nt	nt	nt	nt	1.7	nt	nt
Cc1ccc(-c2cc(C(=O)NN=Cc3cccnc3)c3ccccc3n2)cc1C	nt	nt	nt	nt	nt	-9.0	nt	nt
